Kir21 block = Kir2.1 (mouse) channel inhibition | 310,000 tested, 0.85% active | P35561 | B-score at 10 µM | HEK293-Kir2.1, FluxOR thallium flux fluorescence; active compounds read low;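 active means fluorescence ratio B-score at or below minus 3 SD of library scores, with starting-brightness B-score within 2 SD, cut at about -4.2 in these data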;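 further: channel flux triggered by added potassium and thallium sulfate stimulus; B-score of peak minus minimum fluorescence over baseline after thallium stimulus; more negative B-score means stronger Kir2.1 block with less thallium influx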
Target sequence (P35561 whole entry, looked up): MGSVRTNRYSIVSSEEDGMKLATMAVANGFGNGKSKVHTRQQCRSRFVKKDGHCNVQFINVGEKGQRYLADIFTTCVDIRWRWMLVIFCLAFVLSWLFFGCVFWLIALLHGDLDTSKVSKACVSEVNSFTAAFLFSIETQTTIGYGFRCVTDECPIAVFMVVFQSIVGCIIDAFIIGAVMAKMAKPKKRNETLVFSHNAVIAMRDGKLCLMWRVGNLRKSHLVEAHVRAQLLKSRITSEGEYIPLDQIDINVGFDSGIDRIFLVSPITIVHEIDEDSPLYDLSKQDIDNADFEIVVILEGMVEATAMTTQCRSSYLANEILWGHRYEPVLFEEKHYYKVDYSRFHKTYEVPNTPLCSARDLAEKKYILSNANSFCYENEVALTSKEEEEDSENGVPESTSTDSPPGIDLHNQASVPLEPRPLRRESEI
KCNK3 inh = human KCNK3 channel inhibition, primary screen; CHO-KCNK3 thallium flux, FluxOR fluorescence; active compounds read low; B-score at 10 µM; 340,000 tested, 0.84% active; AID 602410;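 active means B-score under library mean minus 4 SD, starting fluorescence ratio at most library mean plus 5 SD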;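 further: more negative B-score means stronger inhibition of thallium flux through KCNK3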
KCNQ1 act = potentiates or activates the human KCNQ1 potassium channel. 310,000 tested, 0.35% active. B-score at 10 µM. CHO-K1 KCNQ1, thallium flux FluxOR fluorescence; active compounds read high;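 active means fluorescence ratio B-score, a plate-corrected score, at least three library SD, with initial intensity B-score within 5 SD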
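Schedule – 37 °C overnight plating, 90-min dark dye load, 20-min compound pretreatment · System – stable KCNQ1 CHO-K1 line · Probe or stimulus – thallium- and potassium-containing depolarizing buffer · Measured by – kinetic FluxOR fluorescence, 10 s baseline plus 110 s post-stimulus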
KCNQ1 block = blocks the human KCNQ1 potassium channel. P51787. B-score at 10 µM. 310,000 tested, 1.3% active. CHO-K1 KCNQ1, FluxOR thallium flux fluorescence; active compounds read high;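 active means compounds whose thallium flux B-score, printed positive for inhibition, exceeds three library SD while starting fluorescence stays within three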;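 further: channel opened by potassium depolarization with thallium stimulus after 20 min compound exposure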
KCNK9 block = inhibitors of human KCNK9 two-pore domain potassium channel; Q9NPC2; 310,000 tested, 1.2% active; HEK293 KCNK9, FluxOR thallium flux fluorescence; active compounds read low; B-score at 10 µM;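 active means ratio B-score over 3 SD below the library mean, with starting fluorescence within 5 SD of its mean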;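 further: negative B-score means less thallium flux so channel inhibition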
hERG protect = shields human hERG channel from block by proarrhythmic agents | Q12809 | CHO-hERG, FluxOR thallium flux, dofetilide IC70 present | activation (rescue from dofetilide block), less the hit threshold, % at 10 µM | 310,000 tested, 0.51% active | AID 1511;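 active means activation above the mean of controls blocked by dofetilide plus 5 SD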;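 further: thallium influx through hERG after potassium depolarization seen as dye fluorescence rise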
* marks the source's active call; other numbers are inactive results; i = inactive; . = not tested or not shown. Sampled rows, rich in hits. Any-hit rate of the full collection: about 3.8%.

SMILES	Kir21 block	KCNK3 inh	KCNQ1 act	KCNQ1 block	KCNK9 block	hERG protect
COc1ccc(NC(=O)COC(=O)C2CCN(S(=O)(=O)c3ccccc3)CC2)cc1Cl	-0.01	i	i	i	i	-7
CCOC(=O)C1=C(C)N=C2SC(C(=O)OC)=CC(=O)N2C1c1ccc(F)cc1 (stereo not given)	-5.4*	i	i	i	i	-13
O=C(c1ccco1)N1CCN(S(=O)(=O)c2cccc([N+](=O)[O-])c2)CC1	-0.82	i	i	i	i	0
Cc1ccc(S(=O)(=O)NCC(NCc2ccc(F)cc2)c2ccccc2)cc1 (stereo not given)	.	i	.	.	.	.
CN1C(=O)C2(OCC(C)([N+](=O)[O-])CO2)c2ccccc21 (stereo not given)	1.5	i	i	i	i	8.6*
O=C(N/N=C/c1ccccn1)c1sc2ccccc2c1Cl	-0.14	i	17*	i	i	4
CC(NCCCOc1cccc2ccccc12)c1ccccc1 (stereo not given)	-10*	i	i	i	i	-18
O=C(COC(=O)c1ccccc1O)Nc1cccc(S(=O)(=O)N2CCCC2)c1	.	i	.	.	.	.
O=C(CN1CCN(S(=O)(=O)c2ccc(F)cc2)CC1)Nc1ccc(Cl)cn1	0.08	i	i	i	i	-7
CCN(CC)CCNCC(O)(c1ccc(Cl)cc1)c1ccc(Cl)cc1	-5.6*	i	i	i	i	-11
COc1ccc(C(C)=O)cc1CSc1nnc(Nc2ccccc2C)s1	-4.3*	i	i	i	i	-8
COc1ccc(CCn2c(C)nc3ccccc3c2=O)cc1OC	-1.5	i	i	i	i	-19
CC(C)c1ccc(CNC(=O)C(=O)NCCCn2ccnc2)cc1	0.02	i	i	i	i	-4
O=C1CC(c2ccccc2)Sc2nc3ccccc3n21 (stereo not given)	-2.2	i	i	i	i	42*
Cc1ccc(CNc2nc3ccccc3n2C)cc1	-6.4*	i	i	i	i	-4
COC(=O)c1ccc(/C=C/C(=O)OCC(=O)Nc2sccc2C(N)=O)cc1	.	i	.	.	.	.
O=C(CSc1nc2ccccc2c(=O)n1CC1CCCO1)Nc1ccccc1 (stereo not given)	1.2	i	i	i	i	-5
Cc1ccc(C(C)C)c(OCCN(C)C)c1	-0.23	i	i	i	i	6.6*
Clc1ccc(Cn2c(-c3cccnc3Cl)nc3ccccc32)cc1	-5.3*	i	i	i	i	-13
CCOC(=O)N1C2=NC(C(=O)OC)=C(C(=O)OC)[C@@H]3N(Cc4ccccc4)c4ccccc4[C@]23C[C@H]1C(=O)OC	-0.88	.	i	i	-7.7*	0
O=c1nc2n(CCO)c3ccccc3cc-2c(=O)[nH]1	.	i	.	.	.	.
NC(=NCCc1ccccc1)NS(=O)(=O)c1cccs1	0.6	i	i	i	i	-8
COc1cc(CSC)nc(-c2ccccc2)n1	0.34	i	i	i	i	-6
COc1ccccc1NC(=O)Nc1nc(CC(=O)NCc2ccc(F)cc2)cs1	-0.41	i	i	i	i	-20
COc1ccc(C(CC(=O)Nc2ccc(F)cc2)c2ccccc2)cc1 (stereo not given)	-0.67	i	i	i	i	-8
CC1(C)CC2CC(C)(CN2S(=O)(=O)c2ccccc2[N+](=O)[O-])C1 (stereo not given)	.	i	.	.	.	.
CCN(CC)C(=O)CN1C(=O)C2CC=C(Cl)CC2C1=O (stereo not given)	1.2	i	i	i	i	5.8*
Oc1ccc(NCc2cccc(OCc3ccc(F)cc3)c2)cc1	1.5	i	i	i	i	-23

Screening data as filed in PubChem.
